From ChEMBL document CHEMBL1135820, “A sorbitol dehydrogenase inhibitor of exceptional in vivo potency with a long duration of action: 1-(R)-[4-[4-(4,6-dimethyl[1,3,5]triazin-2-yl)- 2R,6S-dimethylpiperazin-1-yl]pyrimidin-2-yl]ethanol” (J Med Chem, 2002)

Legend:
Sorbitol dehydrogenase [1] = biological target: T1, Sorbitol dehydrogenase (Homo sapiens, UniProt Q00796); assay: Concentration required for 50% for in vitro activity against human SDH (sorbitol dehydrogenase)
T1 sequence (Q00796 whole entry): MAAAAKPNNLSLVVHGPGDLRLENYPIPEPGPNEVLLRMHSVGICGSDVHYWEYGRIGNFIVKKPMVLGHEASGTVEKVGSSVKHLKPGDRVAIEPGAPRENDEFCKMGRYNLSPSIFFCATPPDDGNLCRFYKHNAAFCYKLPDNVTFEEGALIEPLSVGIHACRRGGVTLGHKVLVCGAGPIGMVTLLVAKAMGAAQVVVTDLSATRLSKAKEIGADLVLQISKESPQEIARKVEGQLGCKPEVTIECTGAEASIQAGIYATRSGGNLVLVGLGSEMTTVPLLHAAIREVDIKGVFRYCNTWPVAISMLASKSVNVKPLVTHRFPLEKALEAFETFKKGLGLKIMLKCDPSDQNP

Sorbitol dehydrogenase [2] = biological target: T2, Sorbitol dehydrogenase (Rattus norvegicus, UniProt P27867); assay: Concentration required for 50% in vitro activity against rat SDH (sorbitol dehydrogenase)
T2 sequence (P27867 whole entry): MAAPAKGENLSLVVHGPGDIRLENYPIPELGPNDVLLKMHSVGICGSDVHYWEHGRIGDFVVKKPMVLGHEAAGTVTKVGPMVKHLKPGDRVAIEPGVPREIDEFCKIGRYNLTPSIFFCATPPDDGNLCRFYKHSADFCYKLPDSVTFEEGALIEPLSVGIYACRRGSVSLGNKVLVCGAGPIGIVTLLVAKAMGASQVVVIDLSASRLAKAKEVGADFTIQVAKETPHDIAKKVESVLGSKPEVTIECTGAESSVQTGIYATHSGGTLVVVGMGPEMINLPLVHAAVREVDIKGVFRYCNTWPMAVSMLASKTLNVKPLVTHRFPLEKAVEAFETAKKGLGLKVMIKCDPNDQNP

Rattus norvegicus [3] = assay: Concentration required for […] inhibition of lower sciatic nerve fructose that became elevated in diabetic nerve in streptozotocin diabetic in vivo rat model; assay type: functional
[4] = pKa value was reported; assay type: physicochemical
Sorbitol dehydrogenase [5] = biological target: T1, Sorbitol dehydrogenase; assay: Concentration required for 50% in vitro activity against human SDH (sorbitol dehydrogenase)
[6] = biological target: T3, Sorbitol dehydrogenase (Rattus norvegicus) (UniProt P27867)
T3 sequence (whole entry): T2 sequence (P27867 whole entry)

Rattus norvegicus [7] = assay: % Ability to inhibit lower sciatic nerve fructose that became elevated in diabetic nerve in streptozotocin diabetic rat model at 1 mg/kg; assay type: functional
Procedure, shortened: (§1)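 Chronically diabetic rats were dosed at 0.05 or 1 mg/kg in a chronic test. Sciatic nerve fructose was measured and reported as percent inhibition of the diabetes-induced fructose elevation in sciatic nerve.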

[8] = biological target: T3, Sorbitol dehydrogenase (Rattus norvegicus); assay: In vitro inhibitory activity against rat sorbitol dehydrogenase and concentration that cause 90% inhibition was reported
Rattus norvegicus [9] = species: Rattus norvegicus; assay: % Ability to inhibit lower sciatic nerve fructose that became elevated in diabetic nerve in streptozotocin diabetic rat model at 0.05 mpk; assay type: functional; procedure, shortened: as §1

Row | IC50 (Sorbitol dehydrogenase [1]) [nM] | IC50 (Sorbitol dehydrogenase [2]) [nM] | Compound | ED90 (Rattus norvegicus [3]) [mg/kg] | also measured
1 | 4 | 6 | C[C@@H]1CN(c2ccnc(N3CCN(C)CC3)n2)C[C@H](C)N1c1ccnc([C@@H](C)O)n1 | 1 | 
2 | 5 | 4 | Cc1nc(C)nc(N2C[C@@H](C)N(c3ccnc([C@@H](C)O)n3)[C@@H](C)C2)n1 (stereo in doubt; 16) [listing 1 of 2 here] | 0.05 | pKa [4]: 6.2
3 | 7 | 10 | C[C@@H]1CN(c2ncnc(-c3ccccc3)n2)C[C@H](C)N1c1ccnc([C@@H](C)O)n1 | 1 | 
4 | 4 | 7 | Cc1cn(-c2nccc(N3C[C@@H](C)N(c4ccnc([C@@H](C)O)n4)[C@@H](C)C3)n2)c(C)n1 | 1 | 
5 |  | 32 | C[C@H](O)c1nccc(N2[C@H](C)CN(c3ccnc(N4CCN(C)CC4)n3)C[C@@H]2C)n1 |  | 
6 | 13 | 11 | Cc1cn(-c2nccc(N3C[C@@H](C)N(c4ccnc([C@@H](C)O)n4)[C@@H](C)C3)n2)cn1 | 1 | 
7 |  | 11 | C[C@H](O)c1nccc(N2C[C@@H](C)N(c3ccnc([C@@H](C)O)n3)[C@@H](C)C2)n1 | 2 | IC50 (Sorbitol dehydrogenase [5]): 10 nM; pKa [4]: 6.8; IC90 [6]: 31 nM
8 | 43 | 39 | Cc1nc(-c2ccccc2)nc(N2C[C@@H](C)N(c3ccnc([C@@H](C)O)n3)[C@@H](C)C2)n1 |  | Ability (Rattus norvegicus [3]): 81%
9 | 7 | 5 | Cc1ncnc(N2C[C@@H](C)N(c3ccnc([C@@H](C)O)n3)[C@@H](C)C2)n1 | 0.3 | 
10 |  | 20 | Cc1nc(CO)nc(N2C[C@@H](C)N(c3ccnc([C@@H](C)O)n3)[C@@H](C)C2)n1 |  | Ability (Rattus norvegicus [7]): 65%
11 |  |  | Cc1nc(C)nc(N2C[C@@H](C)N(c3ccnc([C@@H](C)O)n3)[C@@H](C)C2)n1 (stereo in doubt; 16) [listing 2 of 2 here] |  | IC90 [8]: 10 nM
12 | 16 | 9 | Cc1nc(C)nc(N2C[C@@H](C)N(c3ccnc([C@@H](C)O)n3)[C@@H](C)C2)n1 (stereo in doubt; 16a) |  | Ability (Rattus norvegicus [9]): 56%
